High-throughput results as filed in PubChem BioAssay.
Sampled rows, rich in hits. Any-hit rate of the full collection: about 1%.
proCasp7 act: procaspase-7 activators, primary screen, counter-screen for procaspase-3 activator project, biochemical, absorbance, HTS, human | Caspase-7 (Homo sapiens), P55210 | recombinant procaspase-7, Ac-DEVD-pNA absorbance 405 nm; D23A/D198A/D206A triple mutant, cannot self-cleave; scale: DMSO 0, 5 µM enzyme 100 | activation, % at 8.5 µM | 330,000 tested, 0.093% active | AID 463210, 2010;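 active = percent activation above the screen-wide mean plus 3 SD, cut at about 25% in these data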
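Assay system: Uncleavable procaspase-7 mutant enzyme / Input: 2 µM procaspase-7 mutant as dispensed / Dosing: single nominal 8.5 µM compound dose, 0.8% DMSO final / Timing: 1 h enzyme–compound preincubation and 2 h substrate reaction, both 25 °C / Detection: p-Nitroaniline absorbance at 405 nm, read at 0 and 120 min / Replication: singlicate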
procasp3 activ: activators of human procaspase-3 D3A mutant, primary screen, biochemical, absorbance, PC-3 D3A mutant, single concentration; recombinant procaspase-3 D3A, Ac-DEVD-pNA absorbance 405 nm; 330,000 tested, 0.11% active; Caspase-3 (Homo sapiens), P42574; activation, % at 8.5 µM;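 active = activation above the mean of all tested compounds plus 3 SD, cut at about 21% in these data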;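 also: 0% = DMSO alone and 100% = DMSO wells spiked with extra 5 µM PC-3 D3A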
Target sequence (P42574 whole entry D9A/D28A/D175A): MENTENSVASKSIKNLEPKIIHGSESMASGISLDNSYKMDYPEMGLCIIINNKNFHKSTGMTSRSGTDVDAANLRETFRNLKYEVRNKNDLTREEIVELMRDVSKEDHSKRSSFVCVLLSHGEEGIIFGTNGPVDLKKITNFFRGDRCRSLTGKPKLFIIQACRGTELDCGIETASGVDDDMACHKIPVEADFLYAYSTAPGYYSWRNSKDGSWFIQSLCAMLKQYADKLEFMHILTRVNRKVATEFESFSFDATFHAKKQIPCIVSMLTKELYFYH
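Assay system – Procaspase-3 D3A mutant, all three cleavage aspartates alanine · Controls – DMSO-only low control, 5 µM PC-3 D3A high control · Schedule – 1 h compound preincubation, 2 h substrate hydrolysis at 25 °C · Signal – 405 nm absorbance of p-nitroaniline, reads at 0 and 120 min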
LYPLA2 inh: LYPLA2 inhibitors, primary screen, counter-screen for PME1 inhibitor project, biochemical, fluorescence polarization, FP-Rh probe ABPP; recombinant LYPLA2; AID 2177, 2009; inhibition, % at 5.9 µM; Acyl-protein thioesterase 2 (Homo sapiens), O95372; 320,000 tested, 0.38% active;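 active = inhibition above the screen-wide mean plus 3 SD, limit set per campaign, cut at about 26% in these data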;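 also: 0% = LYPLA2 with DMSO and 100% = wells lacking LYPLA2 enzyme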
Target sequence (O95372 whole entry, looked up): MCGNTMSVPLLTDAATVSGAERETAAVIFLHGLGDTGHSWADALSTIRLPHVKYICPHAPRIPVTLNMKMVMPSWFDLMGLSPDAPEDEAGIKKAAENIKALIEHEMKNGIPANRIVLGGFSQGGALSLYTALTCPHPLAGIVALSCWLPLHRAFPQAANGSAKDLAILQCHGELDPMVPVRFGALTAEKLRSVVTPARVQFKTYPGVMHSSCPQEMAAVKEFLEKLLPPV
LYPLA1 inh: LYPLA1 inhibitors, primary screen, counter-screen for PME1 inhibitor project, biochemical, fluorescence polarization, FP-Rh probe ABPP; Acyl-protein thioesterase 1 (Homo sapiens), O75608; recombinant LYPLA1; inhibition, % at 5.9 µM; 320,000 tested, 0.16% active; AID 2174, 2009;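 active = inhibition above the mean of all tested compounds plus 3 SD, set per campaign, cut at about 14% in these data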;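 also: inhibitors block serine hydrolase probe labeling of LYPLA1 so polarization falls; 0% = enzyme with DMSO and 100% = wells lacking LYPLA1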
PREPL inh: PREPL enzyme inhibitors, primary screen, biochemical, fluorescence polarization; recombinant PREPL, fluorescence polarization activity-based probe; inhibition, % at 5.96 µM; 320,000 tested, 0.68% active;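 also: 0% = enzyme with DMSO and 100% = wells lacking enzyme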
PREPL confirm: human PREPL enzyme inhibitors, confirmation, biochemical, fluorescence polarization. shares compounds with PREPL inh. recombinant PREPL, fluorescence polarization activity probe. AID 2803, 2010. 2,000 tested, 67% active. inhibition, % at 5.96 µM;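 also: 0% = protein with DMSO and 100% = wells lacking protein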
Numbers without * were called inactive; . = no result given. Rule as the data show it, unless noted: active = inhibition above about 43%; inactive = the rest.

SMILES	proCasp7 act	procasp3 activ	LYPLA2 inh	LYPLA1 inh	PREPL inh	PREPL confirm
O=C(c1ccccn1)N1CCN(c2ccc(C(F)(F)F)cn2)CC1	9	3	3	0	-3	.
Cc1nc2ccccc2c(=O)n1/N=C/c1ccccc1O	8	7	4	-2	7	.
C=CCOc1ccc(C=NNc2ccc(S(=O)(=O)Nc3ccccc3C(=O)O)cc2[N+](=O)[O-])cc1OC	1	-4	.	.	62*	36
O=C1NC(=S)S/C1=C/c1ccc(OC(=O)c2ccco2)cc1	-4	1	-9	-5	65*	69*
O=C(NC(=S)NC1CCS(=O)(=O)C1)c1ccccc1 (stereo not given)	0	4	8	1	9	.
CCN1CCc2c(sc(NC(=O)Nc3ccc(Cl)c(Cl)c3)c2C(N)=O)C1	-15	-21	14	14	70*	54*
CC12CNCC(C)(CN(C(c3ccccc3)c3ccccc3)C1)C2	5	6	12	1	46*	13
O=c1[nH]c(S)c(/C=C2\C=Nc3ccccc32)s1	-15	-9	0	4	12	.
CC(C)(C(=O)Nc1nccs1)c1ccccc1	6	-2	8	4	3	.
Cc1nc(C(=O)NNC(=O)c2ccc(Cl)cc2)cs1	-1	-4	-2	0	-2	.
CCOc1ccc(C=NNc2ccc(S(=O)(=O)Nc3ccccc3C(=O)O)cc2[N+](=O)[O-])cc1	-6	0	.	.	65*	69*
CCC(=O)N(CC(=O)Nc1sc(C)c(C)c1C(N)=O)C1CCCC1	2	8	7	1	2	.
Cc1nn(C)cc1CN(C)C(=O)c1nn2c(c1Cl)NC(c1cccs1)CC2C(F)(F)F (stereo not given)	-3	-1	0	-1	10	.
COc1cccc(N=Nc2c(N)[nH]n3c(=O)c4c(nc23)CCCC4)c1	-28	-17	0	3	59*	57*
CCN(CC)CCNc1ccc(CO)c2sc3ccccc3c(=O)c12	-10	8	-7	-2	45*	58*
CCCCC(CC)C(=O)Nc1cc(C(=O)NCCC)ccc1N1CCC2(CC1)CC(c1ccccc1)=NO2 (stereo not given)	-4	8	-15	-8	50*	55*
CC1CCc2[nH]c3ccc(C(=O)N4CCCC(C(F)(F)F)C4)cc3c2C1 (stereo not given)	-7	8	6	2	5	.
Cc1cc(N2CCOCC2)nc2ccc(NC(=O)CCC(=O)N3CCN(c4ccccc4F)CC3)cc12	2	6	9	4	33	.
CN(CC(=O)N1CCN(Cc2ccccc2)CC1)C(=O)Cc1ccc(Cl)c(Cl)c1	2	-5	.	.	46*	43
Cn1c(=O)oc2cc(S(=O)(=O)N3CCC(C(=O)N4CCN(c5ccccc5)CC4)CC3)ccc21	14	8	14	4	5	.
O=C(/C=C/Nc1ccccc1F)c1cccs1	-4	6	0	-1	0	.
O=C(C[C@@H]1C/C=C\C[C@@H](Cc2ccc(F)cc2)C(=O)OC[C@@H](Cc2c[nH]c3ccccc23)NC1=O)NCCO	13	1	.	.	54*	47*
CCCCCOc1ccc(N2C(=O)C3C4C=CC(C3C2=O)N(C)C4=O)cc1 (stereo not given)	-3	-2	1	1	-6	.
O=C1N[C@@H](Cc2c[nH]c3ccccc23)COC(=O)[C@@H](Cc2ccc(F)cc2)C/C=C\C[C@H]1CC(=O)N(CCO)Cc1ccccc1	6	12	.	.	62*	53*
Cc1ccc2nc(-c3ccccn3)c(NC3CCCC3)n2c1	0	-17	4	1	64*	70*
SMILES	proCasp7 act	procasp3 activ	LYPLA2 inh	LYPLA1 inh	PREPL inh	PREPL confirm
CN(C)c1ccc(C(CN)c2c[nH]c3ccccc23)cc1 (stereo not given)	-9	-1	2	2	61*	57*
O=C(CCn1c(=O)oc2ccccc21)N1CCN(c2ccccc2F)CC1	-3	-2	-7	-2	62*	8
CCOc1cc(/C=C2/SC(=S)NC2=O)ccc1OC(=O)c1ccco1	-9	-9	-26	-13	66*	67*
O=C1C=C(c2ccccc2)CC(c2cccs2)C1n1cnc([N+](=O)[O-])c1 (stereo not given)	-13	5	0	0	48*	45*
Cn1c(SCc2ccc(Br)cc2)nc2c(c1=O)SCC2	5	-6	19	-3	47*	42
C#CCOCCOCCOCCNc1nc(N2CCN(C(=O)[C@H](CCCCN)n3cc([C@@H](N)C(C)CC)nn3)CC2)nc(N2CCN(C(=O)[C@H](Cc3cc4ccccc4[nH]3)n3cc([C@@H](N)C(C)CC)nn3)CC2)n1 (stereo not given in full)	-1	-2	.	.	57*	53*
NC(=O)C1CCN(C(=O)COc2ccc(S(=O)(=O)NCc3ccccc3)cc2Cl)CC1	-4	8	1	-4	13	.
COc1ccc(S(=O)(=O)Nc2ccccc2C(=O)N2CCOCC2)cc1OC	2	-1	-6	3	6	.
Cc1ccc(C)c(S(=O)(=O)NCc2ccc(C(=O)N3CCN(C)CC3)cc2)c1	-1	5	7	3	8	.
C[C@H](CO)N1C[C@H](C)[C@@H](CN(C)C(=O)Nc2ccccc2)Oc2ccc(NC(=O)Cn3cnnn3)cc2C1=O	-1	0	.	.	4	.
COc1ccc(C(=O)c2ccc(OC)c(OC)c2)cc1OC	-2	5	2	-4	7	.
O=S1(=O)CCC(NC2CCCC2)C1 (stereo not given)	11	3	-6	-2	17	.
Cc1nc([N+](=O)[O-])cn1Cc1cccc2ccccc12	1	5	12	3	23	.
COc1ccc(C2CC(c3ccccc3C)n3nc(N)nc3N2)cc1 (stereo not given)	2	6	0	-2	51*	48*
OC(CNC1CCCC1)COCCOc1ccc(Br)cc1 (stereo not given)	3	2	0	3	46*	35
